High-throughput results (PubChem BioAssay)
NSD2 HMT inh – blocks human histone methyltransferase NSD2 | O96028 | NSD2 peptide methylation, AlphaScreen, 120 min | inhibition, % at 12.5 µM | actives 0.54% (n = 310,000) | AID 743445; in the data active = inhibition above about 50%
FGF22 binding-1 – FGF22 (human) thermal shift binding | activity (Tm shift, normalised), % at 9.99 µM | actives 1.5% (n = 340,000) | recombinant FGF22 thermal shift, SYPRO orange fluorescence; percent of sucrose octasulfate shift, DMSO zero | Q9HCT0;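 active = mean Tm shift, scaled 0 neutral to 100 positive control, at about 1.3% or above, every replicate too, limit read from the data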
Target sequence (Q9HCT0 whole entry, looked up): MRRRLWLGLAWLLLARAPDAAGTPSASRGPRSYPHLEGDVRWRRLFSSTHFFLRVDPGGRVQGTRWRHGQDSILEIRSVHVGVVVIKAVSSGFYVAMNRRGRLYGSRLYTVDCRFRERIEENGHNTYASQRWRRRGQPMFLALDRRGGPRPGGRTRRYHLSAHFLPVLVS
SIRT5 inh – sirtuin-5 (human) deacylase inhibition; Q9NXA8; Purified SirT5, succinyl-peptide AMC, trypsin-coupled fluorescence; inhibition, % at 15 µM; actives 1.1% (n = 330,000); AID 652115; in the data active = inhibition above about 15%
Target sequence (Q9NXA8 whole entry, looked up): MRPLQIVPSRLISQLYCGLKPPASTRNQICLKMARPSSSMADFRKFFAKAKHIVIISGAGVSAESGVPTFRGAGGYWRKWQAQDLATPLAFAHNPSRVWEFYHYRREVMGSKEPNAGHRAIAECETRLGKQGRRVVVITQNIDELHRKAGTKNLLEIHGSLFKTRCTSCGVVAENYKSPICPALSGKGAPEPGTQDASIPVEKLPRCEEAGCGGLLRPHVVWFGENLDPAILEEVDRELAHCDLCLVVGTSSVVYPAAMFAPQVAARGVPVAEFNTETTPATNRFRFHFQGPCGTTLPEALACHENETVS
CASP6 VEID inh – caspase-6 (human) enzyme inhibition; actives 0.53% (n = 350,000); P55212; purified caspase-6, Z-VEID-R110 cleavage fluorescence; inhibition, % at 12.5 µM;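 active = mean inhibition across replicates at least about 35%, with every replicate also reaching that limit, limit read from the data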;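 note: 0% = median of neutral control wells and 100% = no fluorescence left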
UCH37 inh – blocks the human deubiquitinase UCH37 | Q9Y5K5 | purified proteasome/UCH37, Ub-AMC cleavage fluorescence | inhibition, % (concentration not given with the values) | actives 0.33% (n = 330,000);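 active = mean inhibition over replicate wells above about 20%, limit read from the data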;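 note: 0% = compound-free wells with enzyme and 100% = wells lacking proteasome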
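Material: human UCH37 enzyme supplied as purified proteasome complex / Amount: 0.15 nM proteasome as dispensed / Buffer or medium: pH 7.4 Tris-HCl (50 mM) with ovalbumin, ATP-MgCl2, DTT / Times: preincubation 30 min, reaction 25 min, room temperature / Technique: AMC fluorescence from Ub-AMC cleavage, excitation 355 nm, emission 460 nm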
FGF22 binding-2 – binds human FGF22 shifting its melting temperature; shares compounds with FGF22 binding-1; recombinant FGF22 thermal shift, SYPRO orange fluorescence; thermal shift activity, °C (ΔTm) at 38 µM; actives 2% (n = 1,000); AID 720646;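 active = fitted rise in melting shift crosses a set limit at or below the top valid dose tested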
FGF22 TSA – binders of human FGF22 by thermal shift; shares compounds with FGF22 binding-1; Thermal shift assay, SYPRO orange, melting temperature shift; Tm shift (activity), % at 38 µM; 50 tested, under 10 active;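 active = compounds whose fitted dose curve of melting temperature shift rises past a set threshold within the tested doses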
SYPRO no-protein – counter-screen for FGF22 binders: compound-only thermal shift, no protein. compound-only SYPRO orange thermal shift counter-screen. AID 743019. shares compounds with FGF22 binding-1. actives 2% (n = 1,000). AC50, µM (doses to about 38 µM);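 active = rising signal whose fitted curve reaches the 0.54 level within the top valid dose, showing a melting point, actives reach about 13 µM in these data; inactive = the rest, including activity in the opposite direction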; note: value is where the raw curve crosses a fixed level and not half-maximal
* hit, by the source's call; i = inactive; nt = no result shown; ! = a repeat was not active; [ ] = another dose, or the depositor's remark. Sampled rows, rich in hits. Any-hit rate of the full collection: about 2.6%.

SMILES	NSD2 HMT inh	FGF22 binding-1	SIRT5 inh	CASP6 VEID inh	UCH37 inh	FGF22 binding-2	SYPRO no-protein	others
CC(C)Oc1ccccc1C=NNC(=O)c1ccc(F)cc1	nt	nt	nt	nt	3.3	nt	nt
O=C1C2C3C=CC(C4CC34)C2C(=O)N1N=Cc1ccc(-c2ccc(Cl)cc2[N+](=O)[O-])o1 (configuration not stated)	nt	nt	nt	nt	5.8	nt	nt
O=C(CC(=O)c1ccccc1)Nc1cccc([N+](=O)[O-])c1	0.3	1.8*	-7.7	-1.4	nt	0.111	i
C[C@H]1CN([C@@H](C)CO)S(=O)(=O)c2ccc(C3=CCCC3)cc2O[C@@H]1CN(C)S(=O)(=O)c1ccc(F)cc1	nt	0.3	3.9	-0.6	nt	nt	nt
O=[N+]([O-])c1ccc2nc(-c3ccc(Cl)cc3)[nH]c2c1	4.1	1.8*	-1.7	1.1	-24.4	0.059	i
O=c1c2ccccc2[nH]c2ccc(F)cc12	-6.4	1.5*	-7.8	26.9	-125.6	-0.051	i
CN(Cc1ccccc1)C(=O)c1[nH]cnc1C(=O)NC1CCN(C(=O)OC(C)(C)C)CC1	nt	2.5*	nt	-0.4	1.6	0.144	i
CCc1cc(-c2[nH]ncc2-c2ccc3c(c2)OCCO3)c(O)cc1O	nt	nt	nt	nt	nt	nt	nt	FGF22 TSA=-0.2
O=C(NCC1CCCCC1)c1ccc([N+](=O)[O-])cc1	-1.1	-0.2	nt	-6.1	1.2	nt	nt
CCc1ccc(NC(=O)COc2coc(CN3CCN(c4ccccc4)CC3)cc2=O)cc1	-0.4	2.6*	-0.3	4.4	0.6	0.133	i
CCn1c(O)c(C=NCc2ccccc2)sc1=S	-2.4	2.9*	-0.4	-0.5	6.1	0.112	i
O=C(OC1CCOC1=O)c1ccc(N2CCCC2)c([N+](=O)[O-])c1 (configuration not stated)	2.7	0.5	2.3	-1.5	5.0	nt	nt
O=C(N[C@@H]1C=C[C@H](CC(=O)N2CCCCC2)O[C@@H]1CO)c1cccc(F)c1	nt	1.3*	-0.8	-2.2	nt	-0.043	i
CC(C)NC(=O)Nc1ccc2c(c1)C(=O)N([C@H](C)CO)C[C@@H](C)[C@@H](CN(C)C(=O)Nc1ccccc1)OCCCC[C@@H](C)O2	nt	2.6*	0.6	0.4	nt	0.013	i
Cc1ccccc1S(=O)(=O)N1CC(=O)N2[C@H](C1)[C@@H](c1ccc(C#CCC3CCCC3)cc1)[C@@H]2CO	nt	nt	11.4	-1.2	nt	nt	nt
CCC(=O)N[C@@H]1CC[C@@H](CCn2cc(C3CC3)nn2)O[C@H]1CO	nt	-0.1	-2.5	0.0	nt	nt	nt
C[C@H](CO)N1C[C@H](C)[C@H](CN(C)CC2CCOCC2)Oc2ncc(C#Cc3ccccn3)cc2C1=O	nt	-0.3	-0.4	0.0	nt	nt	nt
O=C(N/N=C/c1ccc(C(F)(F)F)cc1)c1ccc(O)cc1	-1.2	2.4*	2.1	-0.8	nt	-0.069	i	FGF22 TSA=0.1
Cn1cnc(S(=O)(=O)N[C@@H]2C=C[C@@H](CC(=O)NCC3CC3)O[C@H]2CO)c1	nt	-0.4	6.3	0.6	nt	nt	nt
C[C@H](CO)N1C[C@H](C)[C@@H](CN(C)S(=O)(=O)c2ccc(F)cc2)Oc2cc(C#Cc3ccncc3)ccc2S1(=O)=O	nt	-0.2	1.3	-3.1	nt	nt	nt
C[C@H]1CN([C@@H](C)CO)C(=O)CCCn2nncc2CO[C@@H]1CN(C)Cc1ccccc1C(=O)O	nt	0.8	-0.7	-1.1	nt	nt	nt
c1ccc(-c2cc3nc(NCc4ccc5c(c4)OCO5)ccn3n2)cc1	0.0	34.6*	nt	-1.9	nt	0.104	i
O=C(Nc1cccc(F)c1)N1CC(=O)N2[C@@H](CO)[C@@H](c3ccc(C#CCC4CCCC4)cc3)[C@@H]2C1	nt	nt	4.3	1.9	nt	nt	nt
CCCCn1cnc2c(SCc3cccc(F)c3)nc(N)nc21	-1.5	23.1*	-0.6	0.5	-1.5	0.048	i
O=C(C[C@H]1CC[C@@H]2[C@H](COC[C@H](O)CN2C(=O)Nc2ccc(Cl)cc2)O1)N1CCCCC1	nt	0.4	-1.0	1.9	nt	nt	nt
SMILES	NSD2 HMT inh	FGF22 binding-1	SIRT5 inh	CASP6 VEID inh	UCH37 inh	FGF22 binding-2	SYPRO no-protein	others
O=C(N/N=C/c1c[nH]c2ccccc12)c1cccs1	2.9	2.2*	0.1	1.6	nt	nt	i	FGF22 TSA=0.2
Cc1ccc(NC(=O)CN2C(=O)S/C(=C/c3ccc(-c4cc(C(=O)O)ccc4C)o3)C2=O)cc1C	6.5	nt	nt	nt	-2.1	nt	nt
COc1cccc(-c2cccc(-c3nc(C(=O)NCC(F)(F)F)cc4c3[C@H](CCO)N([S@@](=O)C(C)(C)C)C4)c2)c1	nt	-0.6	1.4	-3.3	nt	nt	nt
Cc1ccccc1-c1ccccc1[C@@H]1[C@@H](C#N)N(C(=O)c2ccccc2)[C@H]1CO	nt	1.3*	-4.8	-0.1	nt	-0.035	i
CCCCn1cnc2c(SCc3ccccn3)nc(N)nc21	-0.5	0.1	4.1	2.4	2.1	nt	nt
COCC(=O)N1[C@H](CO)[C@H]2c3ccccc3NC[C@H]21	nt	14.7*	0.3	0.4	nt	0.036	i
COc1cc(OC)c(C(=O)OCC(=O)NCC2CCCCC2)cc1OC	nt	9.3*	-3.2	4.2	1.5	0.065	i
CO[C@@H]1CN(C)C(=O)c2ccc(NS(=O)(=O)c3c(C)noc3C)cc2OC[C@H](C)NC[C@H]1C	nt	0.2	-2.7	0.5	nt	nt	nt
O=C(NC1CCCCC1)N1CC(=O)N2[C@H](CO)[C@H](c3ccc(-c4cccc(F)c4)cc3)[C@H]2C1	nt	1.4*	-0.5	1.9	nt	0.295[42 µM]	i
O=C(C[C@H]1CC[C@@H]2[C@H](COC[C@H](O)CN2Cc2cc(F)ccc2F)O1)NCc1ccc(F)cc1	nt	2.6*	-1.5	-1.7	nt	0.157[42 µM]	i
COc1ccc2ccccc2c1C=NNC(=O)c1nnn(-c2nonc2N)c1C(C)C	nt	nt	nt	nt	2.0	nt	nt
C[C@@H]1CN([C@H](C)CO)C(=O)c2cccc(NC(=O)c3nc4ccccc4s3)c2O[C@H]1CN(C)S(=O)(=O)c1ccccc1	nt	-0.2	3.2	0.0	nt	nt	nt
Cc1ccc(OCCOc2cccc(C=NNC(N)=O)c2)cc1	nt	nt	nt	nt	1.2	nt	nt
O=C(CN1CCOCC1)NCC[C@@H]1CC[C@H](NC(=O)Nc2ccc(C(F)(F)F)cc2)[C@@H](CO)O1	nt	0.0	2.4	-6.3	nt	nt	nt
N#CCc1nn(-c2ccccc2)c2ncnc(N)c12	-3.8	1.5*	-1.1	2.5	nt	-0.003	i
O=C(Nc1cccc(F)c1)N1CC(=O)N2[C@@H](CO)[C@@H](c3ccc(Br)cc3)[C@@H]2C1	nt	1.3*	-2.8	4.7	nt	0.251[42 µM]	i
Cc1ccc(NC(=O)COC(=O)Cn2cnc3c2c(=O)n(C)c(=O)n3C)cc1Cl	29.7	1.1	0.0	-3.9	2.2	nt	nt
